In brackets after ≈: the same amount, converted by molar mass.
Experiments:
Assay type in all cases: functional
[1] = test system: Bacillus subtilis; assay: Antibacterial activity against Bacillus subtilis by NCCLS broth microdilution method; conditions: Bacillus subtilis; read-out: MIC90
[2] = test system: Staphylococcus aureus; assay: Antibacterial activity against Staphylococcus aureus by NCCLS broth microdilution method; conditions: Staphylococcus aureus; read-out: MIC90
[3] = test system: Klebsiella pneumoniae; assay: Antibacterial activity against Klebsiella pneumoniae by NCCLS broth microdilution method; conditions: Klebsiella pneumoniae; read-out: MIC90
[4] = test system: Pseudomonas aeruginosa; assay: Antibacterial activity against Pseudomonas aeruginosa by NCCLS broth microdilution method; conditions: Pseudomonas aeruginosa; read-out: MIC90
[5] = test system: Candida albicans; assay: Antifungal activity against Candida albicans by NCCLS broth microdilution method; conditions: Candida albicans; read-out: MIC90
In short: (§1)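 MIC90 was taken as the lowest concentration that inhibited 90% of pathogen growth after incubation, reported in μg/mL. Broth dilution followed the NCCLS reference standards: M27-A for yeasts and the proposed standard for conidium-forming filamentous fungi. Fluconazole was the reference drug.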

[6] = test system: Candida parapsilosis; assay: Antifungal activity against Candida parapsilosis by NCCLS broth microdilution method; conditions: Lodderomyces parapsilosis; read-out: MIC90; in short: as §1
[7] = test system: Aspergillus niger; assay: Antifungal activity against Aspergillus niger by NCCLS broth microdilution method; conditions: Aspergillus niger; read-out: MIC90; in short: as §1
[8] = test system: Cryptococcus neoformans; assay: Antifungal activity against Cryptococcus neoformans by NCCLS broth microdilution method; conditions: Cryptococcus neoformans; read-out: MIC90; in short: as §1

MIC90 [1]: 32 µg/mL (≈ 86.4 µM)
MIC90 [2]: 8 µg/mL (≈ 21.6 µM)
MIC90 [3]: 16 µg/mL (≈ 43.2 µM)
MIC90 [4]: 16 µg/mL (≈ 43.2 µM)
MIC90 [5]: 8 µg/mL (≈ 21.6 µM)
MIC90 [6]: 8 µg/mL (≈ 21.6 µM)
MIC90 [7]: 32 µg/mL (≈ 86.4 µM)
MIC90 [8]: 16 µg/mL (≈ 43.2 µM)
SMILES: CO/N=C1\C2CCCC1(C)C(c1ccc(F)cc1)NC2c1ccc(F)cc1 (stereo not drawn)
